Test results: ChEMBL document CHEMBL3872252, “New bithiazolyl hydrazones: Novel synthesis, characterization and antitubercular evaluation” (Bioorg Med Chem Lett, 2017)
Converted amounts (≈) assume the structure as drawn.

Experiments:
[1] = Antitubercular activity against Mycobacterium tuberculosis H37Ra ATCC 25177 active stage measured on day 8 by XTT reduction menadione based two-fold dilution assay; type: functional; conditions: ATCC 25177, 192 h
How it was run: (§1)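 M. tuberculosis H37Ra ATCC 25177 was exposed to 0.7–100 μg/mL in two-fold steps (0.7, 1.5, 3.1 … 100). Active stage was read after 8 days and dormant stage after 12 days of incubation. Inhibition was read by XTT reduction menadione assay (XRMA), absorbance 470 nm. MIC90 is the concentration giving ≥90% inhibition (µg/mL).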

[2] = Antitubercular activity against Mycobacterium bovis BCG ATCC 35743 dormant stage measured on day 12 by nitrate reductase based two-fold dilution assay; type: functional, Mycobacterium bovis BCG str. ATCC 35743; conditions: Mycobacterium tuberculosis variant bovis BCG, ATCC 35743, 288 h
[3] = Antitubercular activity against Mycobacterium bovis BCG ATCC 35743 active stage measured on day 8 by nitrate reductase based two-fold dilution assay; type: functional, Mycobacterium bovis BCG str. ATCC 35743; conditions: Mycobacterium tuberculosis variant bovis BCG, ATCC 35743, 192 h
[4] = Cytotoxicity against human HCT116 cells by MTT assay; type: toxicity, cell-based, HCT-116; conditions: for GI90: hct-116; for GI50: HCT116 cells
[5] = Cytotoxicity against human THP1 cells by MTT assay; type: toxicity, cell-based, THP-1; conditions: for GI90: thp-1; for GI50: THP1 cells
[6] = Antitubercular activity against Mycobacterium tuberculosis H37Ra ATCC 25177 dormant stage measured on day 12 by XTT reduction menadione based two-fold dilution assay; type: functional; conditions: ATCC 25177, 288 h; how it was run: as §1
[7] = Cytotoxicity against human MCF7 cells by MTT assay; type: toxicity, cell-based; conditions: for GI90: mcf7; for GI50: MCF7 cells
[8] = Antitubercular activity against Mycobacterium tuberculosis H37Ra ATCC 25177 dormant stage infected in human THP1 cells measured on day 12 by nitrate reductase assay; type: functional, THP-1; conditions: ATCC 25177, 288 h
[9] = Antitubercular activity against Mycobacterium tuberculosis H37Ra ATCC 25177 active stage infected in human THP1 cells measured on day 8 by nitrate reductase assay; type: functional, THP-1; conditions: ATCC 25177, 192 h
[10] = Selectivity index, ratio of GI50 for human MCF7 cells to MIC90 for Mycobacterium tuberculosis H37Ra ATCC 25177 dormant stage; type: toxicity, cell-based; conditions: read-out: Selectivity Index
How it was run: (§2)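 Cytotoxicity was measured on human MCF-7, HCT116 and THP-1 cells by MTT assay, with paclitaxel as reference. The selectivity index is GI50 for the given cell line divided by MIC90 for the given mycobacterial strain and stage.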

[11] = Selectivity index, ratio of GI50 for human MCF7 cells to MIC90 for Mycobacterium bovis BCG ATCC 35743 active stage; type: toxicity, cell-based; conditions: read-out: Selectivity Index
How it was run: (§3)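 Cytotoxicity was measured on human MCF-7, HCT116 and THP-1 cells by MTT assay, with paclitaxel as reference. GI50 is the concentration inhibiting 50% of cell growth. The selectivity index is GI50 for the given cell line divided by MIC90 for the given mycobacterial strain and stage.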

Staphylococcus aureus [12] = assay: Growth inhibition of Staphylococcus aureus at 3 ug/ml; type: functional; conditions: read-out: GI
How it was run: (§4)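 Screened against Gram-negative E. coli and P. aeruginosa and Gram-positive S. aureus and B. subtilis. Compound was tested at 3 µg/ml, and the read-out is percent growth inhibition.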

[13] = Selectivity index, ratio of GI50 for human THP1 cells to MIC90 for Mycobacterium bovis BCG ATCC 35743 dormant stage; type: toxicity, cell-based, THP-1; conditions: read-out: Selectivity Index; how it was run: as §2
Bacillus subtilis [14] = assay: Growth inhibition of Bacillus subtilis at 30 ug/ml; type: functional; conditions: read-out: GI
[15] = Selectivity index, ratio of GI50 for human THP1 cells to MIC90 for Mycobacterium tuberculosis H37Ra ATCC 25177 active stage; type: toxicity, cell-based, THP-1; conditions: read-out: Selectivity Index; how it was run: as §3
[16] = Selectivity index, ratio of GI50 for human MCF7 cells to MIC90 for Mycobacterium tuberculosis H37Ra ATCC 25177 active stage; type: toxicity, cell-based; conditions: read-out: Selectivity Index; how it was run: as §3
[17] = Selectivity index, ratio of GI50 for human THP1 cells to MIC90 for Mycobacterium tuberculosis H37Ra ATCC 25177 dormant stage; type: toxicity, cell-based, THP-1; conditions: read-out: Selectivity Index; how it was run: as §2
Bacillus subtilis [18] = assay: Growth inhibition of Bacillus subtilis at 3 ug/ml; type: functional; conditions: read-out: GI; how it was run: as §4
Pseudomonas aeruginosa [19] = assay: Growth inhibition of Pseudomonas aeruginosa at 10 ug/ml; type: functional; conditions: read-out: GI
[20] = Selectivity index, ratio of GI50 for human HCT116 cells to MIC90 for Mycobacterium bovis BCG ATCC 35743 dormant stage; type: toxicity, cell-based, HCT-116; conditions: read-out: Selectivity Index; how it was run: as §2
Staphylococcus aureus [21] = assay: Growth inhibition of Staphylococcus aureus at 10 ug/ml; type: functional; conditions: read-out: GI
[22] = Selectivity index, ratio of GI50 for human HCT116 cells to MIC90 for Mycobacterium bovis BCG ATCC 35743 active stage; type: toxicity, cell-based, HCT-116; conditions: read-out: Selectivity Index; how it was run: as §3
Escherichia coli [23] = assay: Growth inhibition of Escherichia coli at 3 ug/ml; type: functional; conditions: read-out: GI; how it was run: as §4
Bacillus subtilis [24] = assay: Growth inhibition of Bacillus subtilis at 10 ug/ml; type: functional; conditions: read-out: GI
Escherichia coli [25] = assay: Growth inhibition of Escherichia coli at 30 ug/ml; type: functional; conditions: read-out: GI
Staphylococcus aureus [26] = assay: Growth inhibition of Staphylococcus aureus at 30 ug/ml; type: functional; conditions: read-out: GI
Pseudomonas aeruginosa [27] = assay: Growth inhibition of Pseudomonas aeruginosa at 3 ug/ml; type: functional; conditions: read-out: GI; how it was run: as §4
[28] = Selectivity index, ratio of GI50 for human THP1 cells to MIC90 for Mycobacterium bovis BCG ATCC 35743 active stage; type: toxicity, cell-based, THP-1; conditions: read-out: Selectivity Index; how it was run: as §3
[29] = Selectivity index, ratio of GI50 for human HCT116 cells to MIC90 for Mycobacterium tuberculosis H37Ra ATCC 25177 dormant stage; type: toxicity, cell-based, HCT-116; conditions: read-out: Selectivity Index; how it was run: as §2
Pseudomonas aeruginosa [30] = assay: Growth inhibition of Pseudomonas aeruginosa at 30 ug/ml; type: functional; conditions: read-out: GI
[31] = Selectivity index, ratio of GI50 for human HCT116 cells to MIC90 for Mycobacterium tuberculosis H37Ra ATCC 25177 active stage; type: toxicity, cell-based, HCT-116; conditions: read-out: Selectivity Index; how it was run: as §3
[32] = Selectivity index, ratio of GI50 for human MCF7 cells to MIC90 for Mycobacterium bovis BCG ATCC 35743 dormant stage; type: toxicity, cell-based; conditions: read-out: Selectivity Index; how it was run: as §2
Escherichia coli [33] = assay: Growth inhibition of Escherichia coli at 10 ug/ml; type: functional; conditions: read-out: GI

SMILES | IC50 [1] | MIC90 [1] | IC50 [2] | MIC90 [2] | IC50 [3] | MIC90 [3] | GI90 [4] | GI90 [5] | IC50 [6] | MIC90 [6] | GI90 [7] | MIC90 [8] | MIC90 [9] | selectivity ratio [10] | selectivity ratio [11] | inhibition of growth at 3 µg/mL (Staphylococcus aureus [12]) | selectivity ratio [13] | inhibition of growth at 30 µg/mL (Bacillus subtilis [14]) | selectivity ratio [15] | selectivity ratio [16] | further results
CO[C@H]1/C=C/O[C@@]2(C)Oc3c(C)c(O)c4c(O)c(c(/C=N/N5CCN(C)CC5)c(O)c4c3C2=O)NC(=O)/C(C)=C\C=C\[C@H](C)[C@H](O)[C@@H](C)[C@@H](O)[C@@H](C)[C@H](OC(C)=O)[C@@H]1C [RIFAMPIN] | 0.51 µg/mL (≈ 0.62 µM) | 0.51 µg/mL (≈ 0.62 µM) | 0.81 µg/mL (≈ 0.984 µM) | 0.81 µg/mL (≈ 0.984 µM) | 0.45 µg/mL (≈ 0.547 µM) | 0.45 µg/mL (≈ 0.547 µM) | > 100 µg/mL | > 100 µg/mL | 0.75 µg/mL (≈ 0.911 µM) | 0.75 µg/mL (≈ 0.911 µM) | > 100 µg/mL | 0.7 µg/mL (≈ 0.851 µM) | 0.5 µg/mL (≈ 0.608 µM) |  |  |  |  |  |  |  | 
C/C(=N\NC(N)=S)c1sc(-c2ccccc2)nc1C | 0.12 µg/mL (≈ 0.413 µM) | 1.78 µg/mL (≈ 6.13 µM) | 0.97 µg/mL (≈ 3.34 µM) | 3.46 µg/mL (≈ 11.9 µM) | 0.94 µg/mL (≈ 3.24 µM) | 3.04 µg/mL (≈ 10.5 µM) | > 100 µg/mL | > 100 µg/mL | 0.78 µg/mL (≈ 2.69 µM) | 2.05 µg/mL (≈ 7.06 µM) | > 100 µg/mL | 3.67 µg/mL (≈ 12.6 µM) | 1.94 µg/mL (≈ 6.68 µM) | 13 | 9 | 47.5% | 24 | 76.7% | 46 | 15 | selectivity ratio [17]: 40; GI50 [4]: 47.3 µg/mL (≈ 163 µM); GI50 [5]: 81.5 µg/mL (≈ 281 µM); inhibition of growth at 3 µg/mL (Bacillus subtilis [18]): 43.4%; inhibition of growth at 10 µg/mL (Pseudomonas aeruginosa [19]): 65.1%; selectivity ratio [20]: 14; inhibition of growth at 10 µg/mL (Staphylococcus aureus [21]): 64.5%; selectivity ratio [22]: 16; inhibition of growth at 3 µg/mL (Escherichia coli [23]): 50.9%; inhibition of growth at 10 µg/mL (Bacillus subtilis [24]): 61.8%; GI50 [7]: 26 µg/mL (≈ 89.5 µM); inhibition of growth at 30 µg/mL (Escherichia coli [25]): 79.6%; inhibition of growth at 30 µg/mL (Staphylococcus aureus [26]): 78.4%; inhibition of growth at 3 µg/mL (Pseudomonas aeruginosa [27]): 47.4%; selectivity ratio [28]: 27; selectivity ratio [29]: 23; inhibition of growth at 30 µg/mL (Pseudomonas aeruginosa [30]): 79.4%; selectivity ratio [31]: 27; selectivity ratio [32]: 8; inhibition of growth at 10 µg/mL (Escherichia coli [33]): 66.7%
C/C(=N\Nc1nc(-c2ccccc2)cs1)c1sc(C)nc1C | 0.82 µg/mL (≈ 2.5 µM) | 25.3 µg/mL (≈ 77.1 µM) | 3.81 µg/mL (≈ 11.6 µM) | 17.2 µg/mL (≈ 52.4 µM) | 11.6 µg/mL (≈ 35.4 µM) | 40.4 µg/mL (≈ 123 µM) | > 100 µg/mL | > 100 µg/mL | 2 µg/mL (≈ 6.09 µM) | 16.5 µg/mL (≈ 50.1 µM) | > 100 µg/mL | 23.4 µg/mL (≈ 71.3 µM) | 32.5 µg/mL (≈ 99.1 µM) | 6 | 2 | 80.7% | 26 | 79.9% | 4 | 4 | selectivity ratio [17]: 6; GI50 [4]: > 100 µg/mL; GI50 [5]: > 100 µg/mL; inhibition of growth at 3 µg/mL (Bacillus subtilis [18]): 79.2%; inhibition of growth at 10 µg/mL (Pseudomonas aeruginosa [19]): 84%; selectivity ratio [20]: 26; inhibition of growth at 10 µg/mL (Staphylococcus aureus [21]): 82.8%; selectivity ratio [22]: 2; inhibition of growth at 3 µg/mL (Escherichia coli [23]): 81.8%; inhibition of growth at 10 µg/mL (Bacillus subtilis [24]): 81.5%; GI50 [7]: > 100 µg/mL; inhibition of growth at 30 µg/mL (Escherichia coli [25]): 82.3%; inhibition of growth at 30 µg/mL (Staphylococcus aureus [26]): 81.3%; inhibition of growth at 3 µg/mL (Pseudomonas aeruginosa [27]): 81.8%; selectivity ratio [28]: 2; selectivity ratio [29]: 6; inhibition of growth at 30 µg/mL (Pseudomonas aeruginosa [30]): 82.4%; selectivity ratio [31]: 4; selectivity ratio [32]: 26; inhibition of growth at 10 µg/mL (Escherichia coli [33]): 83.7%
